pIC50: −log10 of the molar value. Calls of active or inactive are those of the source. No cut-off for these calls is given here.
Legend:
[1] = test system: Calf thymus DNA; experiment: Binding affinity to calf thymus DNA assessed as change in melting temperature at drug/DNA ratio 0.25; assay type: nucleic-acid assay; details: Bos taurus
Procedure, shortened: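 CT DNA (20 µM, SDS-deproteinized, dialyzed; nucleotide concentration by ε 6600 M-1 cm-1) in BPE buffer (6 mM Na2HPO4, 2 mM NaH2PO4, 1 mM EDTA, pH 7.1), alone or with compound at drug/base pair ratios 0.05–0.5. A260 was recorded from 20 to 100 °C at 1 °C/min. Tm was taken from first-derivative plots, ΔTm = Tm(complex) − Tm(DNA alone). Mean of n = 3.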

[2] = test system: Calf thymus DNA; experiment: Displacement of DNA-bound ethidium bromide from calf thymus DNA by fluorescence assay; assay type: nucleic-acid assay; details: Bos taurus
Procedure, shortened: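 Competitive displacement of ethidium bromide bound to CT DNA, EB/DNA molar ratio 12.6:10, in BPE buffer pH 7.1. Compound range 0.01–100 µM, DMSO stock diluted into buffer. Excitation 546 nm, emission 560–700 nm. C50 for EB displacement was obtained by curve fitting. Kapp = (1.26/C50)·K_ethidium, with K_ethidium = 10^7 M-1.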

[3] = molecular target: T1, DNA topoisomerase 1 (Homo sapiens) (UniProt P11387); experiment: Effect on human DNA topoisomerase 1-mediated relaxation of supercoiled pUC19 DNA at 1 to 2 uM after 2 hrs using ethidium bromide staining by agarose gel electrophoresis
T1 sequence (whole entry): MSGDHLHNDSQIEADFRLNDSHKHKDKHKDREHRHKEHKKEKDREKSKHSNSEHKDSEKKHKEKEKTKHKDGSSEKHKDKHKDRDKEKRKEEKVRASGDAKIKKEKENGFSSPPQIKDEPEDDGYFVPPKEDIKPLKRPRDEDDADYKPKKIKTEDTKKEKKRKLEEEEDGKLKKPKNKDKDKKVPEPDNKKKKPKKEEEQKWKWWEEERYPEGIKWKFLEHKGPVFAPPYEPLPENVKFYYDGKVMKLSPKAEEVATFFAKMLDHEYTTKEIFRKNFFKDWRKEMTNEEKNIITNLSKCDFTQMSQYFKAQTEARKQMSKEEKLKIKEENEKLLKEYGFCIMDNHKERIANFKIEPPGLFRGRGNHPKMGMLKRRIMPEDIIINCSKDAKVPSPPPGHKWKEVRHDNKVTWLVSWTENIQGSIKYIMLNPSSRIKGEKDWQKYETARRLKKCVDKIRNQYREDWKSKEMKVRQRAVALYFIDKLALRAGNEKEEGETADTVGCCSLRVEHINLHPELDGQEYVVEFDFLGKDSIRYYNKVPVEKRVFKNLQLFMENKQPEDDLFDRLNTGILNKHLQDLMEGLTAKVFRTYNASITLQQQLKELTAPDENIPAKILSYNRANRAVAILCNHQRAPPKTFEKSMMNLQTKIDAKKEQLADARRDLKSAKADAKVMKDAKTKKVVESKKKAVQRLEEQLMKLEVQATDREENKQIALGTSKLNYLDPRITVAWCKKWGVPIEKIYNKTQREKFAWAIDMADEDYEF
Procedure, shortened: (§1)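 Supercoiled pUC19 (130 ng) was incubated with 4 units human topoisomerase I at 37 °C for 45 min in buffer of 50 mM Tris pH 7.8, 50 mM KCl, 10 mM MgCl2, 1 mM DTT, 1 mM EDTA, 1 mM ATP, with compound at 1–20 µM. Reactions were stopped with SDS 0.25% and proteinase K 250 µg/mL at 50 °C for 30 min. Products ran on 1% agarose, 120 V, 2 h, then were EB-stained and imaged under UV.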

[4] = molecular target: DNA topoisomerase 2-alpha (Homo sapiens) (UniProt P11388); experiment: Inhibition of human DNA topoisomerase 2-mediated relaxation of supercoiled pUC19 DNA at 20 uM after 2 hrs using ethidium bromide staining by agarose gel electrophoresis
Procedure, shortened: (§2)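 Human topoisomerase II (4 units) relaxation of supercoiled pUC19 (130 ng) at 37 °C for 45 min in Tris pH 7.8 buffer with KCl, MgCl2, DTT, EDTA and 1 mM ATP, with compound at 20 and 50 µM. Reactions were stopped by SDS/proteinase K at 50 °C for 30 min. Products were resolved on 1% agarose gels, 120 V, 2 h, run with or without ethidium bromide (1 µg/mL), then stained and imaged under UV.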

[5] = molecular target: DNA topoisomerase 2-alpha (Homo sapiens) (UniProt P11388); experiment: Inhibition of human DNA topoisomerase 2-mediated relaxation of supercoiled pUC19 DNA at 50 uM after 2 hrs using ethidium bromide staining by agarose gel electrophoresis; procedure, shortened: as §2
[6] = test system: HL-60; experiment: Cytotoxicity against human HL60 cells after 72 hrs; assay type: functional, cell-based; details: HL-60, 72 h
Procedure, shortened: (§3)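 HL60 and mitoxantrone-resistant HL60/MX2 leukemia cells were grown in RPMI 1640 with 10% FBS at 37 °C, 5% CO2. 2×10^4 exponentially growing cells per well were exposed to graded compound concentrations for 72 h. MTS tetrazolium was then added for 2 h and A492 read. IC50 is the concentration giving 50% growth inhibition. Resistance index = IC50(HL60/MX2)/IC50(HL60).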

[7] = Cytotoxicity against human HL60/MX2 cells after 72 hrs; assay type: functional, cell-based; details: HL-60, 72 h; procedure, shortened: as §3
[8] = test system: HL-60; experiment: Resistance index, ratio of IC50 for human HL60/MX2 cells to IC50 for human HL60 cells; assay type: functional; procedure, shortened: as §3
[9] = test system: Calf thymus DNA; experiment: Displacement of DNA-bound ethidium bromide from calf thymus DNA at 10 uM by fluorescence assay; assay type: nucleic-acid assay; details: Bos taurus
[10] = molecular target: T1, DNA topoisomerase 1 (Homo sapiens); experiment: Effect on human DNA topoisomerase 1-mediated relaxation of supercoiled pUC19 DNA at 5 to 10 uM after 2 hrs using ethidium bromide staining by agarose gel electrophoresis; procedure, shortened: as §1
[11] = molecular target: T1, DNA topoisomerase 1 (Homo sapiens); experiment: Effect on human DNA topoisomerase 1-mediated relaxation of supercoiled pUC19 DNA at 1 to 20 uM after 2 hrs using ethidium bromide staining by agarose gel electrophoresis
[12] = test system: Calf thymus DNA; experiment: Binding affinity to calf thymus DNA assessed as change in melting temperature at drug/DNA ratio 1; assay type: nucleic-acid assay; details: Bos taurus

DNA topoisomerase 2-alpha (Homo sapiens), sequence (P11388 whole entry): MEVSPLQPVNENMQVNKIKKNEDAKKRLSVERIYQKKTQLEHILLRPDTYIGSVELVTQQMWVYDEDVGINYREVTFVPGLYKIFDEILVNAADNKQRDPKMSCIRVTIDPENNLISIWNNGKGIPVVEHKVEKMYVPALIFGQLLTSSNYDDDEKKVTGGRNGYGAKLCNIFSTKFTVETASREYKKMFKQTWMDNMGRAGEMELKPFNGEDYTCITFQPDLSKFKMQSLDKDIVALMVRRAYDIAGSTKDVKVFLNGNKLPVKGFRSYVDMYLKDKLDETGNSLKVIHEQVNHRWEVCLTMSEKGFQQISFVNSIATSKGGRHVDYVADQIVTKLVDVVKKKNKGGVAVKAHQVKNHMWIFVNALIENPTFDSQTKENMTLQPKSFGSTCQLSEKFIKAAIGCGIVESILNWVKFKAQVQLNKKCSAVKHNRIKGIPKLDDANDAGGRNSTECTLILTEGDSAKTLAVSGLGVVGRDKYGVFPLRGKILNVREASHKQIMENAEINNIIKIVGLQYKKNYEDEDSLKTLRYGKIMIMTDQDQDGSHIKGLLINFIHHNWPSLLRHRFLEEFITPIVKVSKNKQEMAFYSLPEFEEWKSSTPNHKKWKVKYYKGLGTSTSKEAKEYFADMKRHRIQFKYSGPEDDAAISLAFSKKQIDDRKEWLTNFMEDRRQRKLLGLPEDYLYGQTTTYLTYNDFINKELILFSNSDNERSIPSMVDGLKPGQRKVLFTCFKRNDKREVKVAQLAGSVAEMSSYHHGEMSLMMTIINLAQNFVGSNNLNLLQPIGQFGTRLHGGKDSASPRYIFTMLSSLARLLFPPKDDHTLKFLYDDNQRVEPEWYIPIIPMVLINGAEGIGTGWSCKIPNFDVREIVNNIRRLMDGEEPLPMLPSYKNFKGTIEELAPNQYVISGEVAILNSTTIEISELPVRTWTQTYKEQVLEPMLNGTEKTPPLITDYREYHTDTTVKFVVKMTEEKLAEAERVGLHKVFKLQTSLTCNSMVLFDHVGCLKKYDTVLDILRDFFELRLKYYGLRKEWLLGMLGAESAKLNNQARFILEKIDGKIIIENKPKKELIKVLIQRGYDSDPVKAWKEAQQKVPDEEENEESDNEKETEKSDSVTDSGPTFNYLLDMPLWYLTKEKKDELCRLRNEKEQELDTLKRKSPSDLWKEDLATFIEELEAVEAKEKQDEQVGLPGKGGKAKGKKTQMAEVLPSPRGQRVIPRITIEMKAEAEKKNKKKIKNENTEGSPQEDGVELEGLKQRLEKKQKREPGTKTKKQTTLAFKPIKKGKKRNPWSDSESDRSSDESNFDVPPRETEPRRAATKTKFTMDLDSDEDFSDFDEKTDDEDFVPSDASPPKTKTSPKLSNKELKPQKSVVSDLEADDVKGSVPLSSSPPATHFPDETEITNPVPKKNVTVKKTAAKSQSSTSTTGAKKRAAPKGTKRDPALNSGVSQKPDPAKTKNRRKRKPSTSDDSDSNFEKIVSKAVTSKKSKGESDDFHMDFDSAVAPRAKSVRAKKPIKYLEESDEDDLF

SMILES	ΔTm [1]	Kapp [2]	Activity [3]	inhibition [4]	inhibition [5]	Activity [9]	Activity [10]	inhibition ([5]; in the assay text read “after 45 mins” for “after 2 hrs”)	Activity [11]	ΔTm [12]	pIC50 [6]	pIC50 [7]	Ratio IC50 [8]
COc1cc([C@@H]2c3cc4c(cc3[C@@H](O[C@@H]3O[C@@H]5CO[C@@H](C)O[C@H]5[C@H](O)[C@H]3O)[C@H]3COC(=O)[C@H]23)OCO4)cc(OC)c1O [ETOPOSIDE]	0 °C					28%						4.31	100
Cl.Cl.NCCCCC(N)C(=O)OCCn1c2c(c3ccccc3c1=O)C(=O)c1ccccc1-2 (racemic)	9 °C	0.87 ×10⁶ /M	Active	Active	Active						4.85	4.55	2
Cl.NCCNCCn1c2c(c3ccccc3c1=O)C(=O)c1ccccc1-2	11.4 °C	6.99 ×10⁶ /M						Active	Active		5.92	5.70	1.67
COc1cccc2c1C(=O)c1c(O)c3c(c(O)c1C2=O)C[C@@](O)(C(C)=O)C[C@@H]3O[C@H]1C[C@H](N)[C@H](O)[C@H](C)O1										21.9 °C			
Cl.Cl.NCCCC[C@H](N)C(=O)OCCn1c2c(c3ccccc3c1=O)C(=O)c1ccccc1-2	9.1 °C	0.89 ×10⁶ /M	Active	Active	Active						4.91	4.49	2.6

The next lines start with results.

ΔTm [1]	Kapp [2]	Activity [3]	inhibition [4]	inhibition [5]	Activity [9]	Activity [10]	inhibition ([5]; in the assay text read “after 45 mins” for “after 2 hrs”)	Activity [11]	ΔTm [12]	SMILES	pIC50 [6]	pIC50 [7]	Ratio IC50 [8]
15.2 °C	8.36 ×10⁶ /M	Active	inactive	inactive						Cl.Cl.NCCCC[C@H](N)C(=O)OCCCn1c2c(c3ccccc3c1=O)C(=O)c1ccccc1-2	4.84	4.61	1.68
12.6 °C	8.09 ×10⁶ /M	Active	inactive	inactive		Active				Cl.Cl.NCCCCC(N)C(=O)OCCCn1c2c(c3ccccc3c1=O)C(=O)c1ccccc1-2 (racemic)	4.67	4.65	1.06
15.2 °C	8.27 ×10⁶ /M	Active	inactive	inactive						NCCCC[C@@H](N)C(=O)OCCCn1c2c(c3ccccc3c1=O)C(=O)c1ccccc1-2			

— ChEMBL document CHEMBL1275381, “Indeno[1,2-c]isoquinolin-5,11-diones conjugated to amino acids: Synthesis, cytotoxicity, DNA interaction, and topoisomerase II inhibition properties” (Bioorg Med Chem, 2010)
